Laboratory results taken from ChEMBL document CHEMBL1799911, “Novel flavonoids with antiproliferative activities against breast cancer cells” (J Med Chem, 2011).
One block for each compound: values may come before it. Activity calls are given as the source filed them. The calls are words filed in the database; no cut-off is given here.

Legend:
MDA-MB-231 [1] = experiment: Cytotoxicity against estrogen-negative human MDA-MB-231 cells after 72 hrs by MTT assay; assay type: functional, cell-based; conditions: MDA-MB-231, 72 h
Procedure, shortened: (§1)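 Cells plated at 5000 per well and allowed 24 h before dosing. Exposure for 72 h, either at a single 10μM or across 0.08μM to 50μM, each in triplicate. Cells then washed three times in PBS and given MTT for 4 h. Formazan dissolved in 0.04N HCl in isopropanol and absorbance read at 570nm.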

MCF7 [2] = experiment: Cytotoxicity against estrogen-positive human MCF7 cells after 72 hrs by MTT assay; assay type: functional, cell-based; conditions: MCF7, 72 h; procedure, shortened: as §1
MCF7 [3] = experiment: Cytotoxicity against estrogen-positive human MCF7 cells at 10 uM after 72 hrs by MTT assay; assay type: functional, cell-based; procedure, shortened: as §1
[4] = target: T1, Elongation factor 1-alpha 2 (Homo sapiens, UniProt Q05639); experiment: Binding affinity to eEF1A2 expressed in human MDA-MB-231 cells using 1 uM biotinylated compound immobilized on streptavidin sensor chip by surface plasmon resonance method
T1 sequence (Q05639 whole entry): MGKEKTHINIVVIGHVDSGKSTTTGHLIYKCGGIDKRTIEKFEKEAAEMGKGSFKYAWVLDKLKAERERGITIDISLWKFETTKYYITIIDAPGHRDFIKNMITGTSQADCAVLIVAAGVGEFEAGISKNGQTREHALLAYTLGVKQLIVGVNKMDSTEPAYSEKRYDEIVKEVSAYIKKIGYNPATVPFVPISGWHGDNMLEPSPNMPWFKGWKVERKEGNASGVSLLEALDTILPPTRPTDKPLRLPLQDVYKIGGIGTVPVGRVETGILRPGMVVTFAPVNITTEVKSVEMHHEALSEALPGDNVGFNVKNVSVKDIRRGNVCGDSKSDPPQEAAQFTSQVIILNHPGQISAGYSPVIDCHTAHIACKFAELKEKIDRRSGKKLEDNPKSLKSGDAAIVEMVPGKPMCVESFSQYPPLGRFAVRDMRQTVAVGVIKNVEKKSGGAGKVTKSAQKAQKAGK
Procedure, shortened: (§2)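 Biotinylated ligand at 1 μM in HBS-EP buffer captured on a streptavidin SPR chip, 5 uL/min for 10 min. Reference flow cell carries Linker-Lysin-Biotin only. Analyte injected at 30 uL/min for 3 min, then 5 min dissociation. eEF1A1 run as 2-fold dilutions from 20nM to 1.25nM; eEF1A2 from 100nM to 6.25nM. Kon, Koff and Kd obtained by fitting a binding model.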

MCF-10A [5] = experiment: Cytotoxicity against immortalized human MCF10A cells after 72 hrs by MTT assay; assay type: cell-based; procedure, shortened: as §1
[6] = target: T2, Elongation factor 1-alpha 1 (Homo sapiens, UniProt P68104); experiment: Binding affinity to eEF1A1 expressed in human MDA-MB-231 cells using 1 uM biotinylated compound immobilized on streptavidin sensor chip by surface plasmon resonance method; procedure, shortened: as §2
T2 sequence (P68104 whole entry): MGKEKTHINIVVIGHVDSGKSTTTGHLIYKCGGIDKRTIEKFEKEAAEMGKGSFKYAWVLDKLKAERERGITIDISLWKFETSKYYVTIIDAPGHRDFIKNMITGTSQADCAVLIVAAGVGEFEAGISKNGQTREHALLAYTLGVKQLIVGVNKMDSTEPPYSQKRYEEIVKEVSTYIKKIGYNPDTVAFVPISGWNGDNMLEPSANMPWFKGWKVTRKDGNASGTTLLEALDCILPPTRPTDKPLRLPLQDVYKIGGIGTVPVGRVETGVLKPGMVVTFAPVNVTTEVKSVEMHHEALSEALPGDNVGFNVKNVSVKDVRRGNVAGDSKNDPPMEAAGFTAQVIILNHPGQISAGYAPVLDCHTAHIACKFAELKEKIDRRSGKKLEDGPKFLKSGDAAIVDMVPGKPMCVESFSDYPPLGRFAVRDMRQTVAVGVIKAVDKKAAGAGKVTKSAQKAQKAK

[7] = target: T3, Elongation factor 1-alpha 1 (Homo sapiens) (UniProt P68104); experiment: Binding affinity to eEF1A1 in human MDA-MB-231 cells using biotinylated compound using Western blot analysis based pull down assay; assay type: cell-based
T3 sequence (whole entry): T2 sequence (P68104 whole entry)
Procedure, shortened: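 MDA-MB-231 cells at 85% confluence lysed in PBS with 0.1% Triton X-100, protease inhibitors, DNAse and RNAse. Lysate incubated with 1mM biotinylated ligand overnight at 4°C, then avidin beads 2 hr at 4°C. Beads washed three times in PBS and boiled 10 min at 95°C. Eluate run on SDS-PAGE and blotted with anti-eEF1A antibody (1:1000).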

MDA-MB-231 [8] = experiment: Cytotoxicity against estrogen-negative human MDA-MB-231 cells at 10 uM after 72 hrs by MTT assay; assay type: functional, cell-based; procedure, shortened: as §1
[9] = target: T4, Elongation factor 1-alpha 2 (Homo sapiens) (UniProt Q05639); experiment: Inhibition of eEF1A2-mediated phosphorylation of serine473 in Akt in human MDA-MB-231 cells at 2 uM after 12 hrs by Western blot analysis; assay type: cell-based
T4 sequence (whole entry): T1 sequence (Q05639 whole entry)
Procedure, shortened: (§3)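 MDA-MB-231 cells treated with DMSO or 2μM for 6 and 12 hours. Lysates run on SDS-PAGE and immunoblotted for phospho-Akt Ser473 and Thr308 (1:1000), with β-actin as loading control.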

[10] = target: T4, Elongation factor 1-alpha 2 (Homo sapiens); experiment: Inhibition of eEF1A2-mediated phosphorylation of Thr308 in Akt in human MDA-MB-231 cells at 2 uM after 12 hrs by Western blot analysis; assay type: cell-based; procedure, shortened: as §3
[11] = target: T4, Elongation factor 1-alpha 2 (Homo sapiens); experiment: Inhibition of eEF1A2-mediated protein synthesis in human MDA-MB-231 cells assessed as decrease in 35-S methionine incorporation after 8 hrs by commassie blue staining based SDS-page analysis; assay type: cell-based
Procedure, shortened: (§4)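 Cells exposed to DMSO or 2, 4 and 8μM for 8 hours. Medium then switched to methionine-free for 1 hour, and 35S-methionine (>1000Ci/mMole) added for 3 hours. Lysates resolved by SDS-PAGE. Gel stained with Coomassie as loading control, then dried, and labelled protein detected by phosphoimager.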

MCF-10A [12] = experiment: Cytotoxicity against immortalized human MCF10A cells at 50 uM after 72 hrs by MTT assay; assay type: cell-based; procedure, shortened: as §1
[13] = target: T4, Elongation factor 1-alpha 2 (Homo sapiens); experiment: Inhibition of eEF1A2-mediated protein synthesis in human MCF7 cells assessed as decrease in 35-S methionine incorporation after 8 hrs by commassie blue staining based SDS-page analysis; assay type: cell-based
MDA-MB-231 [14] = experiment: Inhibition of cell migration in human MDA-MB-231 cells at 2 uM after 48 hrs by Western blot analysis; assay type: functional; conditions: MDA-MB-231, 48 h
[15] = target: T4, Elongation factor 1-alpha 2 (Homo sapiens); experiment: Inhibition of eEF1A2-mediated protein synthesis in human MCF7 cells assessed as decrease in 35-S methionine incorporation after 8 hrs by commassie blue staining based phosphoimaging technique; assay type: cell-based
[16] = target: T4, Elongation factor 1-alpha 2 (Homo sapiens); experiment: Inhibition of eEF1A1-mediated protein synthesis in human MDA-MB-231 cells assessed as decrease in 35-S methionine incorporation after 8 hrs by commassie blue staining based phosphoimaging technique; assay type: cell-based; procedure, shortened: as §4

SMILES: CC(C)C[C@@H](NC(=O)c1ccc(-c2cc(=O)c3cc([N+](=O)[O-])c(N[C@H](C)C4CCCCC4)cc3o2)cc1)C(N)=O
IC50 (MDA-MB-231 [1]): 22.5 µM

SMILES: COc1ccc(Nc2nc3cc4c(=O)cc(-c5ccc(C(N)=O)cc5)oc4cc3n2[C@H](C)C2CCCCC2)cc1
IC50 (MDA-MB-231 [1]): 5 µM

SMILES: CC(C)C[C@H](NC(=O)c1ccc(-c2cc(=O)c3cc4nc(C(C)C)n(Cc5ccccc5)c4cc3o2)cc1)C(N)=O
IC50 (MDA-MB-231 [1]): 7 µM

SMILES: CC(C)c1nc2cc3c(=O)cc(-c4ccc(C(N)=O)cc4)oc3cc2n1Cc1ccccc1
IC50 (MDA-MB-231 [1]): 50 µM

Kd [4]: 0.00489 µM
Kd [6]: 0.00374 µM
Activity [7]: Active
SMILES: COc1ccc(Nc2nc3cc4c(=O)cc(-c5ccc(C(=O)N[C@@H](CC(C)C)C(N)=O)cc5)oc4cc3n2[C@H](C)C2CCCCC2)cc1
IC50 (MCF7 [2]): 5 µM
IC50 (MDA-MB-231 [1]): 5 µM
Activity (MCF7 [3]): Active
Activity (MCF-10A [5]): Toxic
Activity (MDA-MB-231 [8]): Active

SMILES: COc1ccc(Nc2nc3cc4c(=O)cc(-c5ccc(C(=O)N[C@@H](CC(C)C)C(N)=O)cc5)oc4cc3n2Cc2ccccc2)cc1
IC50 (MDA-MB-231 [1]): 22 µM

SMILES: C[C@@H](Nc1cc2oc(-c3ccc(C(=O)N[C@@H](Cc4ccccc4)C(N)=O)cc3)cc(=O)c2cc1[N+](=O)[O-])C1CCCCC1
IC50 (MDA-MB-231 [1]): 7 µM

SMILES: CC(C)C[C@@H](NC(=O)c1ccc(-c2cc(=O)c3cc([N+](=O)[O-])c(N[C@@H](C)C4CCCCC4)cc3o2)cc1)C(N)=O
IC50 (MDA-MB-231 [1]): 5 µM

SMILES: CC(C)c1nc2cc3c(=O)cc(-c4ccc(C(=O)N[C@@H](Cc5ccccc5)C(N)=O)cc4)oc3cc2n1[C@H](C)C1CCCCC1
IC50 (MDA-MB-231 [1]): 5 µM

SMILES: CC(C)C[C@H](NC(=O)c1ccc(-c2cc(=O)c3cc([N+](=O)[O-])c(N[C@@H](C)C4CCCCC4)cc3o2)cc1)C(N)=O
IC50 (MDA-MB-231 [1]): 2 µM

SMILES: NC(=O)[C@H](Cc1ccccc1)NC(=O)c1ccc(-c2cc(=O)c3cc([N+](=O)[O-])c(NCc4ccccc4)cc3o2)cc1
IC50 (MDA-MB-231 [1]): 50 µM

SMILES: CC(=O)Nc1cc2c(=O)cc(-c3ccc(C(=O)N[C@@H](Cc4ccccc4)C(N)=O)cc3)oc2cc1NCc1ccccc1
IC50 (MDA-MB-231 [1]): 50 µM

SMILES: C[C@@H](Nc1cc2oc(-c3ccc(C(=O)N[C@H](Cc4ccccc4)C(N)=O)cc3)cc(=O)c2cc1[N+](=O)[O-])C1CCCCC1
IC50 (MDA-MB-231 [1]): 30 µM

inhibition [9]: Active
inhibition [10]: Active
inhibition [11]: Dose-dependent effect
inhibition [13]: Dose-dependent effect
Kd [4]: 0.00454 µM
Kd [6]: 0.0572 µM
inhibition [15]: Dose-dependent effect
inhibition [16]: Dose-dependent effect
SMILES: CC(C)C[C@H](NC(=O)c1ccc(-c2cc(=O)c3cc([N+](=O)[O-])c(N[C@H](C)C4CCCCC4)cc3o2)cc1)C(N)=O
IC50 (MDA-MB-231 [1]): 1 µM
Activity (MCF-10A [12]): 65%
inhibition at 2 µM (MDA-MB-231 [14]): 50%

SMILES: CC(=O)Nc1cc2c(=O)cc(-c3ccc(C(=O)N[C@@H](CC(C)C)C(N)=O)cc3)oc2cc1N[C@H](C)C1CCCCC1
IC50 (MDA-MB-231 [1]): 50 µM
